Reference: ChEMBL document CHEMBL4428036, “Discovery of novel berberine imidazoles as safe antimicrobial agents by down regulating ROS generation” (Bioorg Med Chem Lett, 2016)
Values after ≈ are worked out from the molar mass of the structure shown. Active and inactive are the calls of the source. No cut-off for these calls is given here.

Legend:
Micrococcus luteus = assay: Antimicrobial activity against Micrococcus luteus ATCC 4698 incubated for 24 hrs by NCCLS protocol based method; assay type: functional; conditions: ATCC 4698, 24 h
Outline: (§1)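 Two-fold serial broth microdilution in 96-well plates per NCCLS standards. MIC (µg/mL) taken as the lowest concentration giving complete growth inhibition. Berberine, chloromycin and norfloxacin were positive controls for bacteria; fluconazole for fungi.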

Staphylococcus aureus [1] = assay: Antimicrobial activity against methicillin-resistant Staphylococcus aureus N315 incubated for 24 hrs by NCCLS protocol based method; assay type: functional; conditions: N315, 24 h
Outline: (§2)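 Standard two-fold serial broth microdilution in 96-well plates per NCCLS; MIC (µg/mL) read as lowest concentration giving complete inhibition of microbial growth. Berberine, chloromycin and norfloxacin served as positive controls.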

Aspergillus flavus = assay: Antimicrobial activity against Aspergillus flavus ATCC 204304 incubated for 24 hrs by NCCLS protocol based method; assay type: functional; conditions: ATCC 204304, 24 h
Staphylococcus aureus [2] = assay: Antimicrobial activity against Staphylococcus aureus ATCC 25923 incubated for 24 hrs by NCCLS protocol based method; assay type: functional; conditions: ATCC 25923, 24 h; outline: as §1
Proteus hauseri = assay: Antimicrobial activity against Bacillus proteus ATCC13315 incubated for 24 hrs by NCCLS protocol based method; assay type: functional; conditions: ATCC13315, 24 h; outline: as §1
HepG2 [3] = assay: (§3) Cytotoxicity against human HepG2 cells assessed as cell viability at 6.25 to 100 ug/ml by MTT assay; assay type: cell-based; conditions: hepg2
Outline: (§4)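 HepG2 cells exposed to compound up to 100 μg/mL. Viability read by colorimetric MTT assay with berberine as control. Mean of three parallels ± one standard deviation.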

Cyberlindnera jadinii = assay: Antimicrobial activity against Candida utilis ATCC 9950 incubated for 24 hrs by NCCLS protocol based method; assay type: functional; conditions: Williopsis jadinii, ATCC 9950, 24 h
[4] = Antimicrobial activity against Eberthella typhosa ATCC 14028 incubated for 24 hrs by NCCLS protocol based method; assay type: functional; conditions: ATCC 14028, 24 h; outline: as §2
Escherichia coli = assay: Antimicrobial activity against Escherichia coli JM109 incubated for 24 hrs by NCCLS protocol based method; assay type: functional; conditions: JM109, 24 h; outline: as §1
Pseudomonas aeruginosa = assay: Antimicrobial activity against Pseudomonas aeruginosa ATCC 27853 incubated for 24 hrs by NCCLS protocol based method; assay type: functional; conditions: ATCC 27853, 24 h; outline: as §1
Saccharomyces cerevisiae = assay: Antimicrobial activity against beer yeast ATCC 9763 incubated for 24 hrs by NCCLS protocol based method; assay type: functional; conditions: ATCC 9763, 24 h
Bacillus subtilis = assay: Antimicrobial activity against Bacillus subtilis ATCC 6633 incubated for 24 hrs by NCCLS protocol based method; assay type: functional; conditions: ATCC 6633, 24 h; outline: as §1
[5] = Antimicrobial activity against Candida mycoderma ATCC 9888 incubated for 24 hrs by NCCLS protocol based method; assay type: functional, Candida vini; conditions: Kregervanrija fluxuum, ATCC 9888, 24 h
Candida albicans = assay: Antimicrobial activity against Candida albicans ATCC 10231 incubated for 24 hrs by NCCLS protocol based method; conditions: ATCC 10231, 24 h
HepG2 [6] = assay: Induction of ROS production in human HepG2 cells at 6.25 to 100 uM by DCFH-DA as probe based fluorescence microscopy; assay type: functional, cell-based
Outline: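 Intracellular ROS detected with the fluorescent probe DCFH-DA and imaged by fluorescence microscopy. Compounds tested at 6.25, 12.5, 25, 50 and 100 μM, with berberine for comparison.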

[7] = as §3; assay type: cell-based; conditions: HepG2 cells, read-out: Activity; outline: as §4
Calf thymus DNA [8] = assay: Binding affinity to calf thymus DNA by UV-Visible spectroscopy; assay type: nucleic-acid assay; conditions: Bos taurus
Outline: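 Calf thymus DNA held at a fixed concentration in Tris-HCl buffer pH 7.4, titrated with increasing compound. UV-vis absorption spectra recorded in 1.0 cm quartz cells, following the 260 nm DNA band. DNA concentration set from A260 using ε260 = 6600 L mol⁻¹ cm⁻¹ per phosphate. Purity confirmed by A260/A280 > 1.8.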

Calf thymus DNA [9] = assay: Binding affinity to calf thymus DNA by neutral red dye based UV-Visible spectroscopy; assay type: nucleic-acid assay; conditions: Bos taurus

COc1ccc2cc3[n+](cc2c1OC)CCc1cc2c(cc1-3)OCO2.[Cl-] [BERBERINE CHLORIDE]
MIC (Micrococcus luteus): 512 µg/mL | MIC (Staphylococcus aureus [1]): 128 µg/mL | MIC80 (Aspergillus flavus): 512 µg/mL | MIC (Staphylococcus aureus [2]): 512 µg/mL | MIC (Proteus hauseri): 256 µg/mL | Activity (HepG2 [3]): Toxic | MIC80 (Cyberlindnera jadinii): 256 µg/mL | MIC [4]: 512 µg/mL | MIC (Escherichia coli): 512 µg/mL | MIC (Pseudomonas aeruginosa): 256 µg/mL | MIC80 (Saccharomyces cerevisiae): 128 µg/mL | MIC (Bacillus subtilis): 512 µg/mL | MIC80 [5]: 128 µg/mL | MIC80 (Candida albicans): 512 µg/mL

COc1cc(Cn2cc(C)nc2C)c2cc3[n+](cc2c1O)CCc1cc2c(cc1-3)OCO2.[Cl-]
MIC (Micrococcus luteus): 64 µg/mL | MIC (Staphylococcus aureus [1]): 64 µg/mL | MIC80 (Aspergillus flavus): 128 µg/mL | MIC (Staphylococcus aureus [2]): 64 µg/mL | MIC (Proteus hauseri): 128 µg/mL | MIC80 (Cyberlindnera jadinii): 128 µg/mL | MIC [4]: 128 µg/mL | MIC (Escherichia coli): 128 µg/mL | MIC (Pseudomonas aeruginosa): 128 µg/mL | MIC80 (Saccharomyces cerevisiae): 256 µg/mL | MIC (Bacillus subtilis): 128 µg/mL | MIC80 [5]: 128 µg/mL | MIC80 (Candida albicans): 128 µg/mL

CCn1cc(C(=O)O)c(=O)c2cc(F)c(N3CCNCC3)cc21 [NORFLOXACIN]
MIC (Micrococcus luteus): 2 µg/mL (≈ 6.26 µM) | MIC (Staphylococcus aureus [1]): 8 µg/mL (≈ 25.1 µM) | MIC (Staphylococcus aureus [2]): 2 µg/mL (≈ 6.26 µM) | MIC (Proteus hauseri): 4 µg/mL (≈ 12.5 µM) | MIC [4]: 4 µg/mL (≈ 12.5 µM) | MIC (Escherichia coli): 16 µg/mL (≈ 50.1 µM) | MIC (Pseudomonas aeruginosa): 2 µg/mL (≈ 6.26 µM) | MIC (Bacillus subtilis): 1 µg/mL (≈ 3.13 µM)

CCCc1nccn1Cc1cc(OC)c(O)c2c[n+]3c(cc12)-c1cc2c(cc1CC3)OCO2.[Cl-]
MIC (Micrococcus luteus): 32 µg/mL | MIC (Staphylococcus aureus [1]): 32 µg/mL | MIC80 (Aspergillus flavus): 128 µg/mL | MIC (Staphylococcus aureus [2]): 16 µg/mL | MIC (Proteus hauseri): 64 µg/mL | MIC80 (Cyberlindnera jadinii): 128 µg/mL | MIC [4]: 64 µg/mL | MIC (Escherichia coli): 64 µg/mL | MIC (Pseudomonas aeruginosa): 128 µg/mL | MIC80 (Saccharomyces cerevisiae): 32 µg/mL | MIC (Bacillus subtilis): 64 µg/mL | MIC80 [5]: 128 µg/mL | MIC80 (Candida albicans): 64 µg/mL

COc1cc(Cn2ccnc2)c2cc3[n+](cc2c1O)CCc1cc2c(cc1-3)OCO2.[Cl-]
MIC (Micrococcus luteus): 16 µg/mL | MIC (Staphylococcus aureus [1]): 32 µg/mL | MIC80 (Aspergillus flavus): 64 µg/mL | MIC (Staphylococcus aureus [2]): 32 µg/mL | MIC (Proteus hauseri): 64 µg/mL | Activity (HepG2 [6]): Active | viability [7]: > 87% | MIC80 (Cyberlindnera jadinii): 32 µg/mL | MIC [4]: 1 µg/mL | MIC (Escherichia coli): 32 µg/mL | K (Calf thymus DNA [8]): 5.22 ×10³ L/mol | MIC (Pseudomonas aeruginosa): 64 µg/mL | MIC80 (Saccharomyces cerevisiae): 32 µg/mL | Activity (Calf thymus DNA [9]): Active | MIC (Bacillus subtilis): 8 µg/mL | MIC80 [5]: 128 µg/mL | MIC80 (Candida albicans): 64 µg/mL

CCCCCCCCCCCCCCCCCc1nccn1Cc1cc(OC)c(O)c2c[n+]3c(cc12)-c1cc2c(cc1CC3)OCO2.[Cl-]
MIC (Micrococcus luteus): 256 µg/mL | MIC (Staphylococcus aureus [1]): 128 µg/mL | MIC80 (Aspergillus flavus): 256 µg/mL | MIC (Staphylococcus aureus [2]): 256 µg/mL | MIC (Proteus hauseri): 256 µg/mL | MIC80 (Cyberlindnera jadinii): 512 µg/mL | MIC [4]: 512 µg/mL | MIC (Escherichia coli): 256 µg/mL | MIC (Pseudomonas aeruginosa): 256 µg/mL | MIC80 (Saccharomyces cerevisiae): 256 µg/mL | MIC (Bacillus subtilis): 256 µg/mL | MIC80 [5]: 256 µg/mL | MIC80 (Candida albicans): 256 µg/mL

CCc1nc(C)cn1Cc1cc(OC)c(O)c2c[n+]3c(cc12)-c1cc2c(cc1CC3)OCO2.[Cl-]
MIC (Micrococcus luteus): 64 µg/mL | MIC (Staphylococcus aureus [1]): 64 µg/mL | MIC80 (Aspergillus flavus): 128 µg/mL | MIC (Staphylococcus aureus [2]): 64 µg/mL | MIC (Proteus hauseri): 128 µg/mL | MIC80 (Cyberlindnera jadinii): 128 µg/mL | MIC [4]: 128 µg/mL | MIC (Escherichia coli): 128 µg/mL | MIC (Pseudomonas aeruginosa): 128 µg/mL | MIC80 (Saccharomyces cerevisiae): 128 µg/mL | MIC (Bacillus subtilis): 128 µg/mL | MIC80 [5]: 128 µg/mL | MIC80 (Candida albicans): 128 µg/mL

COc1cc(Cn2cnc(C)c2)c2cc3[n+](cc2c1O)CCc1cc2c(cc1-3)OCO2.[Cl-]
MIC (Micrococcus luteus): 16 µg/mL | MIC (Staphylococcus aureus [1]): 32 µg/mL | MIC80 (Aspergillus flavus): 64 µg/mL | MIC (Staphylococcus aureus [2]): 8 µg/mL | MIC (Proteus hauseri): 32 µg/mL | MIC80 (Cyberlindnera jadinii): 64 µg/mL | MIC [4]: 64 µg/mL | MIC (Escherichia coli): 32 µg/mL | MIC (Pseudomonas aeruginosa): 128 µg/mL | MIC80 (Saccharomyces cerevisiae): 32 µg/mL | MIC (Bacillus subtilis): 32 µg/mL | MIC80 [5]: 128 µg/mL | MIC80 (Candida albicans): 128 µg/mL

OC(Cn1cncn1)(Cn1cncn1)c1ccc(F)cc1F [FLUCONAZOLE]
MIC80 (Aspergillus flavus): 256 µg/mL (≈ 836 µM) | MIC80 (Cyberlindnera jadinii): 8 µg/mL (≈ 26.1 µM) | MIC80 (Saccharomyces cerevisiae): 16 µg/mL (≈ 52.2 µM) | MIC80 [5]: 32 µg/mL (≈ 104 µM) | MIC80 (Candida albicans): 32 µg/mL (≈ 104 µM)

CCCCCCCCCCCc1nccn1Cc1cc(OC)c(O)c2c[n+]3c(cc12)-c1cc2c(cc1CC3)OCO2.[Cl-]
MIC (Micrococcus luteus): 128 µg/mL | MIC (Staphylococcus aureus [1]): 64 µg/mL | MIC80 (Aspergillus flavus): 256 µg/mL | MIC (Staphylococcus aureus [2]): 128 µg/mL | MIC (Proteus hauseri): 128 µg/mL | MIC80 (Cyberlindnera jadinii): 256 µg/mL | MIC [4]: 256 µg/mL | MIC (Escherichia coli): 256 µg/mL | MIC (Pseudomonas aeruginosa): 256 µg/mL | MIC80 (Saccharomyces cerevisiae): 128 µg/mL | MIC (Bacillus subtilis): 128 µg/mL | MIC80 [5]: 128 µg/mL | MIC80 (Candida albicans): 128 µg/mL

CCCCc1nccn1Cc1cc(OC)c(O)c2c[n+]3c(cc12)-c1cc2c(cc1CC3)OCO2.[Cl-]
MIC (Micrococcus luteus): 32 µg/mL | MIC (Staphylococcus aureus [1]): 32 µg/mL | MIC80 (Aspergillus flavus): 64 µg/mL | MIC (Staphylococcus aureus [2]): 32 µg/mL | MIC (Proteus hauseri): 128 µg/mL | MIC80 (Cyberlindnera jadinii): 256 µg/mL | MIC [4]: 128 µg/mL | MIC (Escherichia coli): 128 µg/mL | MIC (Pseudomonas aeruginosa): 128 µg/mL | MIC80 (Saccharomyces cerevisiae): 64 µg/mL | MIC (Bacillus subtilis): 64 µg/mL | MIC80 [5]: 256 µg/mL | MIC80 (Candida albicans): 64 µg/mL

CCc1nccn1Cc1cc(OC)c(O)c2c[n+]3c(cc12)-c1cc2c(cc1CC3)OCO2.[Cl-]
MIC (Micrococcus luteus): 16 µg/mL | MIC (Staphylococcus aureus [1]): 16 µg/mL | MIC80 (Aspergillus flavus): 128 µg/mL | MIC (Staphylococcus aureus [2]): 8 µg/mL | MIC (Proteus hauseri): 64 µg/mL | MIC80 (Cyberlindnera jadinii): 64 µg/mL | MIC [4]: 64 µg/mL | MIC (Escherichia coli): 32 µg/mL | MIC (Pseudomonas aeruginosa): 64 µg/mL | MIC80 (Saccharomyces cerevisiae): 16 µg/mL | MIC (Bacillus subtilis): 32 µg/mL | MIC80 [5]: 256 µg/mL | MIC80 (Candida albicans): 64 µg/mL

COc1cc(Cn2ccnc2C)c2cc3[n+](cc2c1O)CCc1cc2c(cc1-3)OCO2.[Cl-]
MIC (Micrococcus luteus): 16 µg/mL | MIC (Staphylococcus aureus [1]): 32 µg/mL | MIC80 (Aspergillus flavus): 32 µg/mL | MIC (Staphylococcus aureus [2]): 16 µg/mL | MIC (Proteus hauseri): 64 µg/mL | MIC80 (Cyberlindnera jadinii): 32 µg/mL | MIC [4]: 32 µg/mL | MIC (Escherichia coli): 32 µg/mL | MIC (Pseudomonas aeruginosa): 64 µg/mL | MIC80 (Saccharomyces cerevisiae): 16 µg/mL | MIC (Bacillus subtilis): 64 µg/mL | MIC80 [5]: 128 µg/mL | MIC80 (Candida albicans): 64 µg/mL
